Test results published in ChEMBL document CHEMBL1131493, “Inhibitors of farnesyl protein transferase. 4-Amido, 4-carbamoyl, and 4-carboxamido derivatives of 1-(8-chloro-6,11-dihydro-5H-benzo[5,6]- cyclohepta[1,2-b]pyridin-11-yl)piperazine and 1-(3-bromo-8-chloro-6,11- dihydro-5H-benzo[5,6]cyclohepta[1,2-b]pyridin-11-yl)piperazine” (J Med Chem, 1998).

Experiments:
[1] = biological target: geranylgeranyltransferase type-I (Rattus norvegicus, UniProt P53610+Q04631); test: Inhibition of rat Geranylgeranyl transferase (GGPT); assay type: protein-complex assay
[2] = biological target: T1, Protein farnesyltransferase (Homo sapiens, UniProt P49354+P49356); test: Inhibition of Farnesyltransferase from Ras-CVLS or Ras-CVLL in Cos-7 monkey kidney cells; assay type: cell-based, Chlorocebus aethiops
[3] = biological target: T1, Protein farnesyltransferase; test: In vitro inhibition of farnesyltransferase farnesylation of the H-ras oncogene; assay type: protein-complex assay
[4] = Oral bioavailability in mouse (nude) (dose of 25 mg/kg); assay type: ADME, organism-based; details: in vivo
How it was run: (§1)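 Serum pharmacokinetics in nude mice or cynomolgus monkeys after oral (po) or iv dosing. Compounds were given as hydrochloride salts in 20% HPβCD unless otherwise noted. Other formulations were the hydrochloride salt in saline, the micronized free base in 20% HPβCD or corn oil (po) with saline for iv, or the hydrochloride salt in 0.4% methyl cellulose (po).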

[5] = (§2) Maximal plasma concentration in nude mice after 25 mg/kg oral dose; assay type: ADME, organism-based; parameters: dose 25 mg/kg, route oral; details: mouse; how it was run: as §1
[6] = test system: Mus musculus; test: In vivo antitumor efficacy after peroral dose of 25 mg/kg in mice expressed as duration for which compound was present above IC50; assay type: ADME, organism-based; parameters: dose 25 mg/kg, route oral; details: po; how it was run: as §1
[7] = In vivo antitumor efficacy in nude mice by injecting a dose of 25 mg/kg iv and serum half-life was determined; assay type: ADME, organism-based; parameters: dose 25 mg/kg, route intravenous; details: mouse; how it was run: as §1
[8] = (§3) In vivo antitumor efficacy in nude mice 0-24 hr after peroral dose of 25 mg/kg expressed as Area under the curve; assay type: ADME, organism-based; parameters: time < 24 hr, dose 25 mg/kg, route oral; details: nude, mouse, po; how it was run: as §1
[9] = In vivo antitumor efficacy in nude mice 0-24 hr after intravenous dose of 25 mg/kg expressed as Area under the curve; assay type: ADME, organism-based; parameters: time < 24 hr, dose 25 mg/kg, route intravenous; details: mouse; how it was run: as §1
[10] = In vivo antitumor efficacy in nude mice by injecting a dose of 25 mg/kg, as HCl salt in saline solution, iv and the serum half-life was determined; assay type: ADME, organism-based; parameters: dose 25 mg/kg, route intravenous; details: mouse
[11] = Oral bioavailability in mouse (nude) (dose 25 mg/kg i.v.); assay type: ADME, organism-based; details: in vivo
[12] = as §2; assay type: ADME, organism-based; parameters: dose 25 mg/kg, route oral; details: mouse; remark: listed apart in the source
[13] = test system: Mus musculus; test: In vivo antitumor efficacy in nude mice by injecting a dose of 25 mg/kg, as HCl salt in saline solution, perorally and the duration of action was reported; assay type: ADME, organism-based; parameters: dose 25 mg/kg, route oral; details: po
[14] = In vivo antitumor efficacy in nude mice by injecting a dose of 25 mg/kg, as HCl salt in saline solution, iv and the total drug exposure was determined. (0-24hr); assay type: ADME, organism-based; parameters: time < 24 hr, dose 25 mg/kg, route intravenous; details: mouse
[15] = In vivo antitumor efficacy in nude mice by injecting a dose of 25 mg/kg, as HCl salt in saline solution, perorally and the total drug exposure was determined (0-24hr); assay type: ADME, organism-based; parameters: time < 24 hr, dose 25 mg/kg, route oral; details: mouse, po
[16] = In vivo antitumor efficacy after peroral dose of 25 mg/kg expressed as duration for which compound was present above IC50; assay type: ADME, organism-based; parameters: dose 25 mg/kg, route oral; details: po; how it was run: as §1
[17] = In vivo antitumor efficacy in nude mice 0-24 hr after iperoral dose of 25 mg/kg expressed as Area under the curve; assay type: ADME, organism-based; parameters: time < 24 hr, dose 25 mg/kg; details: mouse, po; how it was run: as §1
[18] = In vivo antitumor efficacy in cynomolgus monkeys 0-8 hours after peroral dose of 25 mg/kg expressed as Area under the curve; assay type: ADME, organism-based, Macaca fascicularis; parameters: time < 8 hr, dose 25 mg/kg, route oral; details: cynomolgus monkey, po; how it was run: as §1
[19] = test system: Mus musculus; test: as §3; assay type: ADME, organism-based; parameters: time < 24 hr, dose 25 mg/kg, route oral; details: po, 24 h; how it was run: as §1
[20] = test system: Cynomolgus monkey; test: In vivo antitumor efficacy after peroral dose of 25 mg/kg in cynomolgus monkeys expressed as duration for which compound was present above IC50; assay type: ADME, organism-based, Macaca fascicularis; parameters: dose 25 mg/kg, route oral; details: po; how it was run: as §1
[21] = In vivo antitumor efficacy expressed as maximum plasma concentration after a peroral dose of 10 mg/kg in cynomolgus monkeys; assay type: ADME, organism-based, Macaca fascicularis; parameters: dose 10 mg/kg, route oral; details: cynomolgus monkey, po; how it was run: as §1
[22] = biological target: T1, Protein farnesyltransferase; test: In vitro inhibition of farnesyltransferase farnesylation of H-ras at […]
[23] = test system: Cynomolgus monkey; test: In vivo antitumor efficacy after peroral dose of 10 mg/kg in cynomolgus monkeys expressed as duration for which compound was present above IC50; assay type: ADME, organism-based, Macaca fascicularis; parameters: dose 10 mg/kg, route oral; details: po; how it was run: as §1
[24] = Maximal plasma concentration in cynomolgus monkeys after 10 mg/kg oral dose; assay type: ADME, organism-based, Macaca fascicularis; parameters: dose 10 mg/kg, route oral; details: cynomolgus monkey, plasma; how it was run: as §1

For `O=C(Nc1cccnc1)N1CCN(C2c3ccc(Cl)cc3CCc3cc(Br)cnc32)CC1` (stereo not given), the IC50 [1] was > 10 µM, the IC50 [2] was 3.7 µM and the IC50 [3] was 0.21 µM.

With `CN1CCC(CC(=O)N2CCN([C@@H]3c4ccc(Cl)cc4CCc4cc(Br)cnc43)CC2)CC1` the IC50 [1] was > 38 µM.

With `O=C(Cc1ccccn1)N1CCN(C2c3ccc(Cl)cc3CCc3cccnc32)CC1` (stereo not given) the IC50 [1] was > 46 µM.

In the case of `O=C(CN1C(=O)c2ccccc2C1=O)N1CCN(C2c3ccc(Cl)cc3CCc3cccnc32)CC1` (stereo not given), the IC50 [1] is reported as > 40 µM.

For `CCCNC(=O)N1CCC(CC(=O)N2CCN(C3c4ccc(Cl)cc4CCc4cc(Br)cnc43)CC2)CC1` (stereo not given), the IC50 [1] was > 33 µM, the IC50 [2] was 1.5 µM and the IC50 [3] was 0.1 µM.

For `O=C(Cc1ccc[n+]([O-])c1)N1CCN(C2c3ccc(Cl)cc3CCc3cccnc32)CC1` (stereo not given), the bioavailability [4] was 89%, the Cmax [5] was 12 µM and the “Time above IC50” value [6] was 4 h. For the same molecule, the half-life [7] was 36 min, the AUC at 24 h [8] was 11 µg·h/mL and the AUC at 24 h [9] was 12.3 µg·h/mL.

With `O=C(CC1CCNCC1)N1CCN(C2c3ccc(Cl)cc3CCc3cc(Br)cnc32)CC1` (stereo not given) the half-life [10] was 120 min, the IC50 [1] was > 38 µM and the bioavailability [11] was 65%. The Cmax [12] was 3 µM, the “Time above IC50” value [13] was 24 h and the IC50 [2] was 0.17 µM. The AUC at 24 h [14] was 27.2 µg·h/mL, the IC50 [3] was 0.072 µM and the AUC at 24 h [15] was 17.6 µg·h/mL.

In the case of `CN1CCC(NC(=O)N2CCN(C3c4ccc(Cl)cc4CCc4cc(Br)cnc43)CC2)CC1` (stereo not given), the IC50 [1] is reported as > 38 µM, the IC50 [2] is reported as 0.53 µM and the IC50 [3] is reported as 0.041 µM.

For `CC(=O)N1CCC(CC(=O)N2CCN(C3c4ccc(Cl)cc4CCc4cc(Br)cnc43)CC2)CC1` (stereo not given), the half-life [10] was 22.2 min, the IC50 [1] was > 34 µM and the bioavailability [11] was 28.8%. The Cmax [12] was 3 µM, the “Time above IC50” value [13] was 2 h and the IC50 [2] was 0.59 µM. The AUC at 24 h [14] was 9.51 µg·h/mL, the IC50 [3] was 0.102 µM and the AUC at 24 h [15] was 2.74 µg·h/mL.

In the case of `O=C(Cc1cc[n+]([O-])cc1)N1CCN([C@@H]2c3ccc(Cl)cc3CCc3cccnc32)CC1`, the half-life [10] is reported as 66 min, the bioavailability [4] is reported as 53% and the “Time above IC50” value [16] is reported as 2 h. It also gave a Cmax [5] of 3 µM, an AUC at 24 h [17] of 6 µg·h/mL and an IC50 [3] of 1.2 µM. For the same molecule, the AUC at 24 h [9] was 11.3 µg·h/mL.

With `O=C(/C=C/c1cccnc1)N1CCN(C2c3ccc(Cl)cc3CCc3cccnc32)CC1` (stereo not given) the IC50 [1] was > 50 µM and the IC50 [3] was 2.6 µM.

For `CCCC[C@H]1CN(C2c3ccc(Cl)cc3CCc3cc(Br)cnc32)CCN1C(=O)Cc1cc[n+]([O-])cc1` (stereo not given in full), the IC50 [1] was > 34.2 µM, the bioavailability [4] was 47% and the Cmax [5] was 11.5 µM. For the same molecule, the “Time above IC50” value [6] was 7 h, the half-life [7] was 120 min and the IC50 [2] was 0.63 µM. For the same molecule, the AUC at 24 h [14] was 91.4 µg·h/mL, the AUC at 24 h [8] was 43.2 µg·h/mL and the IC50 [3] was 0.06 µM.

For `N[C@@H](CO)C(=O)N1CCC(CC(=O)N2CCN(C3c4ccc(Cl)cc4CCc4cc(Br)cnc43)CC2)CC1` (stereo not given in full), the IC50 [1] was > 33 µM, the IC50 [2] was 1.05 µM and the IC50 [3] was 0.104 µM.

In the case of `O=C(Cc1cc[n+]([O-])cc1)N1CCN([C@H]2c3ccc(Cl)cc3CCc3cc(Br)cnc32)CC1`, the AUC at 8 h [18] is reported as 58.1 µg·h/mL, the IC50 [1] is reported as > 76 µM and the bioavailability [4] is reported as 100%. The Cmax [5] was 24.6 µM, the “Time above IC50” value [6] was 7 h and the half-life [7] was 114 min. For the same molecule, the AUC at 24 h [8] was 26.1 µg·h/mL, the AUC [19] was 35.3 µg·h/mL and the “Time above IC50” value [20] was 24 h. It also gave a Cmax [21] of 8 µM.

In the case of `CNC(=O)N1CCC(CC(=O)N2CCN(C3c4ccc(Cl)cc4CCc4cc(Br)cnc43)CC2)CC1` (stereo not given), the half-life [10] is reported as 30 min, the IC50 [1] is reported as > 35 µM and the bioavailability [11] is reported as 100%. For the same molecule, the Cmax [12] was 80 µM, the “Time above IC50” value [13] was 4 h and the IC50 [2] was 0.75 µM. The AUC at 24 h [14] was 9.9 µg·h/mL, the IC50 [3] was 0.05 µM and the AUC at 24 h [15] was 33.3 µg·h/mL.

For `O=C(Cc1cc[n+]([O-])cc1)N1CCN([C@H]2c3ccc(Cl)cc3CCc3cccnc32)CC1`, the bioavailability [4] was 72%, the Cmax [5] was 10 µM and the “Time above IC50” value [6] was 4 h. It also gave a half-life [7] of 48 min, an IC50 [2] of 5 µM and an AUC at 24 h [14] of 21.5 µg·h/mL. It also gave an AUC at 24 h [8] of 15.5 µg·h/mL and an IC50 [3] of 0.49 µM.

With `COCC[C@H]1CN(C2c3ccc(Cl)cc3CCc3cc(Br)cnc32)CCN1C(=O)Cc1cc[n+]([O-])cc1` (stereo not given in full) the Cmax [5] was 9 µM, the “Time above IC50” value [6] was 7 h and the IC50 [2] was < 0.25 µM. It also gave an AUC at 24 h [8] of 19.9 µg·h/mL and an IC50 [3] of 0.034 µM.

`CN(C(=O)N1CCN(C2c3ccc(Cl)cc3CCc3cccnc32)CC1)c1ccncc1` (stereo not given) gave an inhibition [22] of 0%.

For `CN1CCC(CC(=O)N2CCN([C@H]3c4ccc(Cl)cc4CCc4cc(Br)cnc43)CC2)CC1`, the IC50 [1] was > 38 µM.

In the case of `O=C(Cc1cc[n+]([O-])cc1)N1CCN(C2c3ccc(Cl)cc3C=Cc3cc(Br)cnc32)CC1` (stereo not given), the IC50 [2] is reported as 0.35 µM, the “Time above IC50” value [23] is reported as 31 h and the AUC at 24 h [9] is reported as 11.7 µg·h/mL. It also gave a Cmax [24] of 1.9 µM.
